# Measurements reported in PMC6644768 (ACS Omega, 2018).
# Legend:
# Assay type in all cases: cell-based
# A549 cells [1] = test: Scratch wound healing assay; conditions: 100 nM
# ROS in HeLa cells = test: Intracellular ROS by DCFDA dye; conditions: 6 h, control 2.4 ± 0.1
# HeLa cells [2] = test: Mitotic index by Hoechst 33258 staining; conditions: 20 nM; control 3 ± 0.6
# Outline: (§1)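 HeLa cells exposed to 75 and 200 nM test compound or 20 nM reference agent for 12 h. Cells immunostained for phospho-histone H3 (Ser10), with DNA counterstained by Hoechst 33258. Mitotic index scored either from DNA morphology or as phospho-H3-positive cells. Experiment performed three times; error given as standard deviation.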
# MCF-7 cells = test: IC50 determination, sulforhodamine B assay, MCF-7; conditions: MCF-7, one cell cycle
# Outline: (§2)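 Sulforhodamine B proliferation assay as run for A549, but with cells exposed to test compound for one cell cycle. Read-out: TCA fixation, dye binding, Tris solubilization, absorbance at 520 nm. IC50 fitted by nonlinear regression; each cell line determined three times independently. Culture media: HeLa and MCF-7 in Eagle's MEM; L929 and B16F10 in DMEM; MCF 10A in DMEM/F12K with 10% FBS, EGF, hydrocortisone and insulin.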
# A549 cells [3] = test: IC50 determination, sulforhodamine B assay, A549; conditions: A549 cell line, 24 h
# Outline: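 A549 cells (F-12K medium, 10% FBS) plated at 10 000 cells/well and grown 24 h, then exposed to a range of test compound concentrations for 24 h. Sulforhodamine B read-out: fixation in 50% TCA for 1 h at 4 °C, then 0.4% dye in 1% acetic acid for 1 h, 1% acetic acid washes, and solubilization in 10 mM Tris pH 10.0. Absorbance read at 520 nm. IC50 from nonlinear regression, three independent determinations.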
# HeLa cells [4] = test: PI staining of dead cells; conditions: 20 nM, 24 h; control 6%
# Outline: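 HeLa cells on coverslips (2.5 × 10^4 cells/well, 24 h) given vehicle (0.1% DMSO), 75 or 200 nM test compound, or 20 nM reference agent for 24 h. Plates centrifuged at 2500 rpm for 15 min and washed in PBS. Cells stained with propidium iodide for 15 min at room temperature in the dark and imaged. PI-positive cells counted as a percentage. Two independent sets.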
# HeLa cells [5] = test: Mitotic index by phospho-histone H3 staining; conditions: 20 nM; control 3 ± 0.2
# Outline: as §1
# MCF 10A cells = test: IC50 determination, sulforhodamine B assay, MCF 10A; conditions: one cell cycle
# Outline: as §2
# tubulin in HeLa cells = test: Soluble and polymeric tubulin in cells by western blot; conditions: 25 nM, control 2.1 ± 0.4
smiles,measurement,setting,value
"COc1ccc(/C=C\c2cc(OC)c(OC)c(OC)c2)cc1O [CA-4, combretastatin A-4]",inhibition of migration of A549 cells,A549 cells [1]; 10 h,77 ± 5%
same,rate of migration,A549 cells [1]; vehicle 3 ± 0.7,0.4 ± 0.2 μm/h
same,fluorescence intensity of DCFDA per cell,ROS in HeLa cells; 20 nM,3.6 ± 0.4
same,"mitotic index, Hoechst staining",HeLa cells [2],40 ± 1.2
same,IC50,MCF-7 cells,18 ± 3 nM
same,IC50,A549 cells [3],112 ± 7 nM
same,PI-stained positive cells,HeLa cells [4],87%
same,"mitotic index, phospho-histone staining (percentage of mitotic cells)",HeLa cells [5],38 ± 0.3%
same,IC50,MCF 10A cells,144 ± 31 nM
CC[C@]1(O)C[C@@H]2CN(CCc3c([nH]c4ccccc34)[C@@](C(=O)OC)(c3cc4c(cc3OC)N(C)[C@H]3[C@@](O)(C(=O)OC)[C@H](OC(C)=O)[C@]5(CC)C=CCN6CC[C@]43[C@@H]65)C2)C1 [vinblastine],ratio of polymeric to soluble tubulin,tubulin in HeLa cells,1.4 ± 0.9
"OO [Compound H2O2, H2O2]",fluorescence intensity of DCFDA per cell,ROS in HeLa cells; 100 μM,4.5 ± 0.2
